The results in this text go back to ChEMBL document CHEMBL1121682, “Cerebrovasodilatation through selective inhibition of the enzyme carbonic anhydrase. 3. 5-(Arylthio)-, 5-(arylsulfinyl)-, and 5-(arylsulfonyl)thiophene-2-sulfonamides” (J Med Chem, 1981).

The source made the active and inactive calls. The calls are words filed in the database; no cut-off is given here.

Data set [1] concerns Mus musculus. Kind of data set: Effective dose of perorally administered compound that gives protection against max electroshock in mice; inactive. The data set is classed as functional, organism-based. The method, boiled down:
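Male mice of 18–28 g, with weights within ±2 g of the assay mean, in groups of ten. Compound was ball-milled in 0.1% (v/v) Tween-80 in saline and given by gavage at 2.5, 6.25 and 16 mg/kg, 2 h before shock. Vehicle controls were included. Corneal electrodes delivered 200 ms at 20 mA (mean weight ≤20 g) or 25 mA, the current giving maximal tonic extensor convulsion in untreated mice.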

Data set [2] deals with Mus musculus. The data set is described as follows: Effective dose of perorally administered, that gives protection against max electroshock in mice. The data set is classed as functional. Particulars: po. Put shortly:
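Male mice of 18–28 g, with weights within ±2 g of the assay mean, in groups of ten. Vehicle controls were included. Corneal electrodes delivered 200 ms at 20 mA (mean weight ≤20 g) or 25 mA, the current giving maximal tonic extensor convulsion in untreated mice.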

Data set [3] in a line: Anticonvulsant potency ratio expressed as ratio ED50 of UK-12130 to that of compound during separate electroshock experiments. The data set is classed as functional.
Data set [4] can be described thus: Concentration producing 50% inhibition of carbonic anhydrase taken from mouse erythrocytes. The method, boiled down:
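Colorimetric assay, modified from Philpot and Philpot, run in an ice bath with about 2 enzyme units. Inhibitor was preincubated with enzyme for 5 min before substrate was added. Activity was expressed as EU = (T0 − T)/T from the uncatalyzed and catalyzed reaction times in seconds. The 50% inhibitory concentration was read graphically.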

A short description of data set [5]: Dissociation constant in 30% aqueous methanol. The data set is classed as physicochemical.
The nature of data set [6]: Dissociation constant in water. In kind it is physicochemical.

In general, ED50 refers to the dose at which the effect has come halfway, by size or by number of responders. On to `CC(=O)Nc1ccc(Sc2sc(S(N)(=O)=O)cc2Cl)cc1`, for which the ED50 result in data set [1] is “inactive”. As to `Cc1ccccc1Sc1ccc(S(N)(=O)=O)s1`, the ED50 in data set [2] is more than 16 mg/kg. The Ratio in data set [3] was less than 0.5. With `NS(=O)(=O)c1cc(Cl)c(Sc2ccccc2)s1`, the ED50 entry in data set [1] is “inactive”. In data set [2], `NS(=O)(=O)c1ccc([S+]([O-])c2ccc(F)cc2)s1` (centres undefined) came in with an ED50 of 3 mg/kg. Moreover, the Ratio in data set [3] is 2. `NC(=O)c1ccc(S(=O)(=O)c2ccc(S(N)(=O)=O)s2)cc1` came in with an ED50 in data set [2] of 4 mg/kg. The Ratio in data set [3] is 2.

In turn, `Cc1cc(S(N)(=O)=O)sc1S(=O)(=O)c1ccccc1` registered an ED50 in data set [2] of 3 mg/kg. Moreover, the Ratio in data set [3] was 2.7.

In data set [2], `Cc1ccccc1S(=O)(=O)c1ccc(S(N)(=O)=O)s1` showed an ED50 of 6 mg/kg. In addition, the Ratio in data set [3] was found to be 1.2. Turning to `NS(=O)(=O)c1cc(Br)c(Sc2ccccc2)s1`, in data set [1], the ED50 result was “inactive”. For the compound `NS(=O)(=O)c1ccc(Sc2ccc(O)cc2)s1`, the ED50 entry in data set [1] was “inactive”.

As to `CC(=O)Nc1ccc([S+]([O-])c2ccc(S(N)(=O)=O)s2)cc1` (centres undefined), the ED50 in data set [2] amounted to 4 mg/kg. Besides, the Ratio in data set [3] stood at 1.5. The corresponding values for `NS(=O)(=O)c1ccc(S(=O)(=O)c2ccc(Cl)cc2)s1` are 3 mg/kg and 2.3. `CC(=O)Nc1ccc(Sc2ccc(S(N)(=O)=O)s2)cc1` registered an ED50 in data set [2] of 9 mg/kg. Further, the Ratio in data set [3] worked out at 1.1. `Cc1ccc([S+]([O-])c2ccc(S(N)(=O)=O)s2)cc1` (centres undefined) registered a median effective dose (ED50) in data set [2] of more than 6 mg/kg. Further, the Ratio in data set [3] is less than 1.3. The like results for `NS(=O)(=O)c1ccc(S(=O)(=O)c2cccc(F)c2)s1` were, in that order, 2 mg/kg and 3.5. On to `COc1ccc(S(=O)(=O)c2ccc(S(N)(=O)=O)s2)cc1`, for which the 50% effective dose (ED50) in data set [2] worked out at 6 mg/kg. Further, the Ratio in data set [3] is 1. The like results for `Nc1ccc(Sc2ccc(S(N)(=O)=O)s2)cc1` were, in that order, 7 mg/kg and 1. What is called pKa is the negative logarithm of the acid dissociation constant. In data set [4], `NS(=O)(=O)c1ccc(Sc2ccc(Cl)cc2)s1` came in with a Concentration of 3 nM. This compound also came in with an ED50 in data set [2] of 3 mg/kg. Further, the Ratio in data set [3] came to 2. The pKa in data set [5] worked out at 9.19. In turn, `Cc1ccc(Sc2ccc(S(N)(=O)=O)s2)cc1` came in with an ED50 in data set [2] of more than 40 mg/kg. The Ratio in data set [3] is less than 0.2. The corresponding values for `CS(=O)(=O)c1ccc(Sc2ccc(S(N)(=O)=O)s2)cc1` are 5 mg/kg and 1.4. The like results for `CC(=O)Nc1ccc(S(=O)(=O)c2ccc(S(N)(=O)=O)s2)cc1` were, in that order, 2 mg/kg and 4. In data set [4], `CC(=O)Nc1nnc(S(N)(=O)=O)s1` [ACETAZOLAMIDE] came in with a Concentration of 20 nM. Besides, in data set [2], the ED50 is 36 mg/kg. The compound `CC(=O)c1cccc(S(=O)(=O)c2ccc(S(N)(=O)=O)s2)c1` yielded an ED50 in data set [2] of 3 mg/kg. Also, in data set [3], the Ratio came out at 2.3.

As to `CN(C)S(=O)(=O)c1ccc(S(=O)(=O)c2ccc(S(N)(=O)=O)s2)cc1`, in data set [1], the ED50 entry is “inactive”. Still for that read-out and setting: the same measure for `NS(=O)(=O)c1sc(Sc2ccccc2)cc1Cl`: “inactive”. For `NS(=O)(=O)c1ccc(Sc2ccc(F)cc2)s1`, the ED50 in data set [2] was 7 mg/kg. The Ratio in data set [3] is 1. In data set [4], `COC1CCN(S(=O)(=O)c2ccc(S(N)(=O)=O)c(Cl)c2)CC1` registered a Concentration of 190 nM.

As to `NS(=O)(=O)c1cc(Cl)c(S(=O)(=O)c2ccccc2)s1`, the ED50 in data set [2] came out at 3 mg/kg. In data set [3], the Ratio was 2.3. The corresponding values for `NS(=O)(=O)c1ccc(S(=O)(=O)c2ccccc2)s1` are 2 mg/kg and 3.5. Take `NS(=O)(=O)c1ccc([S+]([O-])c2cccc(F)c2)s1` (centres undefined): in data set [2], the ED50 was determined as 2.5 mg/kg. For the same compound, the Ratio in data set [3] was determined as 3.2.

As to `NS(=O)(=O)c1ccc([S+]([O-])c2cccc(Cl)c2)s1` (centres undefined), the 50% effect level in data set [2] (ED50) was put at a dose of 4 mg/kg. Moreover, in data set [3], the Ratio was found to be 1.75. In data set [2], `CC(=O)Nc1ccc(S(=O)(=O)c2sc(S(N)(=O)=O)cc2Cl)cc1` came in with an ED50 of 6 mg/kg. In data set [3], the Ratio stood at 1.3.

The compound `CS(=O)(=O)c1ccc([S+]([O-])c2ccc(S(N)(=O)=O)s2)cc1` (centres undefined) came in with an ED50 in data set [2] of more than 16 mg/kg. In data set [3], the Ratio is less than 0.4.

As to `NS(=O)(=O)c1ccc(S(=O)(=O)c2ccc(O)cc2)s1`, the ED50 entry in data set [1] was “inactive”. In data set [2], `NS(=O)(=O)c1sc(S(=O)(=O)c2ccccc2)cc1Cl` gave an ED50 of 33 mg/kg. For the same compound, in data set [3], the Ratio was 0.2.

In the case of `NS(=O)(=O)c1cc(Br)c(S(=O)(=O)c2ccccc2)s1`, in data set [6], the pKa stood at 7.98. In addition, the Concentration in data set [4] came out at 4.2 nM. This compound also came in with a 50% effective dose (ED50) in data set [2] of 3 mg/kg. In addition, the Ratio in data set [3] was found to be 2.3. Consider `CC(C)(C)c1ccc(S(=O)(=O)c2ccc(S(N)(=O)=O)s2)cc1`, for which the ED50 entry in data set [1] was “inactive”.

As to `CC(=O)Nc1ccc(S(=O)(=O)c2cc(Cl)c(S(N)(=O)=O)s2)cc1`, the ED50 in data set [2] is more than 6 mg/kg. For the same compound, the Ratio in data set [3] was less than 1.3.

In turn, `NS(=O)(=O)c1ccc(S(=O)(=O)c2ccccc2)cc1` gave a pKa in data set [6] of 9.1. This compound also displayed a Concentration in data set [4] of 64 nM. The compound further yielded an ED50 in data set [2] of 10 mg/kg. Further, the Ratio in data set [3] was determined as 0.9. For the compound `NS(=O)(=O)c1ccc(S(=O)(=O)c2ccc3ccccc3c2)s1`, the 50% effect level in data set [2] (ED50) was put at a dose of 8 mg/kg. Besides, the Ratio in data set [3] was 0.75. The like results for `NS(=O)(=O)c1ccc(Sc2cccc(F)c2)s1` were, in that order, more than 6 mg/kg and less than 1.3. Regarding `CN(C)S(=O)(=O)c1ccc(Sc2ccc(S(N)(=O)=O)s2)cc1`, in data set [2], the ED50 was more than 6 mg/kg. Further, in data set [3], the Ratio was less than 1.3. The corresponding values for `COc1ccc(Sc2ccc(S(N)(=O)=O)s2)cc1` are more than 40 mg/kg and less than 0.2. Compound `NS(=O)(=O)c1ccc(S(=O)(=O)c2cccc(C(F)(F)F)c2)s1` registered an ED50 in data set [2] of 5 mg/kg. Besides, in data set [3], the Ratio came out at 1.6. The corresponding values for `COc1ccc([S+]([O-])c2ccc(S(N)(=O)=O)s2)cc1` (centres undefined) are more than 6 mg/kg and less than 1.3. Compound `NS(=O)(=O)c1ccc([S+]([O-])c2ccc(Br)cc2)s1` (centres undefined) had an ED50 in data set [2] of 5 mg/kg. The Ratio in data set [3] was determined as 1.4. The corresponding values for `CSc1ccc(Sc2ccc(S(N)(=O)=O)s2)cc1` are 4 mg/kg and 1.75. The like results for `Cc1ccc(S(=O)(=O)c2ccc(S(N)(=O)=O)s2)cc1` were, in that order, 8 mg/kg and 0.8. The corresponding values for `NS(=O)(=O)c1ccc(Sc2cccc(Cl)c2)s1` are more than 6 mg/kg and less than 1.2. `CC(C)C(=O)Nc1ccc(S(=O)(=O)c2ccc(S(N)(=O)=O)s2)cc1` displayed an ED50 in data set [2] of 4 mg/kg. Moreover, the Ratio in data set [3] amounted to 2. `NS(=O)(=O)c1ccc(Sc2ccc(Br)cc2)s1` showed an ED50 in data set [2] of more than 6 mg/kg. Further, the Ratio in data set [3] was less than 1.2. `NS(=O)(=O)c1ccc([S+]([O-])c2ccc(Cl)cc2)s1` (centres undefined): the pKa in data set [6] stood at 8.57. The Concentration in data set [4] was found to be 26 nM. This compound yielded an ED50 in data set [2] of 2 mg/kg. The Ratio in data set [3] is 3.5.

In data set [2], `NS(=O)(=O)c1ccc(Sc2ccccc2)s1` showed an ED50 of 19 mg/kg. The Ratio in data set [3] was 0.3. The like results for `NS(=O)(=O)c1cc(Cl)c([S+]([O-])c2ccccc2)s1` (centres undefined) were, in that order, more than 6 mg/kg and less than 1.3. The like results for `NS(=O)(=O)c1ccc([S+]([O-])c2ccccc2)s1` (centres undefined) were, in that order, 2 mg/kg and 3.5. In data set [2], `NS(=O)(=O)c1ccc(S(=O)(=O)c2ccc(Br)cc2)s1` returned an ED50 of 4 mg/kg. Besides, the Ratio in data set [3] was 1.75. `NS(=O)(=O)c1ccc(S(=O)(=O)c2ccc(F)cc2)s1`: the pKa in data set [6] turned out to be 8.29. The compound further came in with a Concentration in data set [4] of 9 nM. The compound further came in with an ED50 in data set [2] of 2 mg/kg. Besides, the Ratio in data set [3] turned out to be 4. For the compound `NS(=O)(=O)c1ccc(Sc2ccc3ccccc3c2)s1`, the ED50 entry in data set [1] was “inactive”. As for `Nc1ccc(S(=O)(=O)c2ccc(S(N)(=O)=O)s2)cc1`, the 50% effect level in data set [2] (ED50) was put at a dose of 2 mg/kg. Besides, in data set [3], the Ratio was 3.5. In the case of `CC(C)C(=O)Nc1ccc(Sc2ccc(S(N)(=O)=O)s2)cc1`, the ED50 result in data set [1] was “inactive”.

`NS(=O)(=O)c1ccc(Sc2cccc(C(F)(F)F)c2)s1`: the 50% effect level in data set [2] (ED50) was put at a dose of 6 mg/kg. In data set [3], the Ratio was determined as 1.3. As to `CS(=O)(=O)c1ccc(S(=O)(=O)c2ccc(S(N)(=O)=O)s2)cc1`, in data set [2], it took a dose of 4 mg/kg to reach the 50% effect level (ED50). Moreover, the Ratio in data set [3] is 1.75. Take `CC(C)(C)c1ccc(Sc2ccc(S(N)(=O)=O)s2)cc1`: in data set [1], the ED50 result is “inactive”. `CC(=O)Nc1ccc(Sc2cc(Cl)c(S(N)(=O)=O)s2)cc1` yielded an ED50 in data set [2] of 5 mg/kg. For the same compound, the Ratio in data set [3] is 1.4.
